One may read the inhibition as the share of the control response that was lost under treatment. For orientation: IC50 means the concentration that inhibits the measured activity by half.

The structures appear in SMILES notation. Calls of active or inactive are those of the source. The calls are words filed in the database; no cut-off is given here.

Experimental findings from ChEMBL document CHEMBL3085707, “Solution-phase microwave assisted parallel synthesis of N,N'-disubstituted thioureas derived from benzoic acid: biological evaluation and molecular docking studies” (Eur J Med Chem, 2013) are described below.

The test system of one test is Candida tropicalis. The experiment in a line: Antifungal activity against Candida tropicalis after 24 to 48 hrs by agar well diffusion method. Format: functional. A digest of the protocol:
(§1)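 Agar well diffusion: 20 mL inoculum added to molten potato dextrose agar and pour-plated, with 6 mm wells cut by cork borer after setting. Inhibition zone measured in mm and scored from + (<1 mm) to ++++ (>6 mm). 2% DMSO in screen medium was the negative control; fluconazole and terbinafine were separate positive controls.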

For a further test, the system named is Saccharomyces cerevisiae. Description: Antifungal activity against Saccharomyces cerevisiae after 24 to 48 hrs by agar well diffusion method. Format: functional. The method, boiled down:
as §1
On the technique in general: Agar diffusion results depend on both activity and mobility in agar.

Another test deals with Aspergillus flavus. Description: Antifungal activity against Aspergillus flavus after 24 to 48 hrs by agar well diffusion method. Format: functional. The method, boiled down: as §1
A further test concerns Aspergillus niger. Description: Antifungal activity against Aspergillus niger after 24 to 48 hrs by agar well diffusion method. Format: functional. The method, boiled down: as §1
Test [1] concerns Radical scavenging activity. The experiment in a line: Antioxidant activity assessed as DPPH free radical scavenging activity at 1 mM after 30 mins. Type of test: functional. For orientation: The DPPH test is a chemical assay of radical scavenging.
In test [2] the target is Urease (Canavalia ensiformis) (UniProt P07374). The experiment in a line: Competitive inhibition of jack bean urease by Lineweaver-Burk plot analysis. A digest of the protocol: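 Urease kinetics by the Weatherburn method: buffer of 100 mM urea, 1 mM EDTA, 10 mM K2HPO4 and 10 mM […] at pH 8.2, with enzyme at 5 U/mL and inhibitor, incubated 30 min at 37 °C. Inhibitor was used at 0, 0.05 and 0.5 mM. Vmax and Km were taken from Lineweaver-Burk plots.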

The target in a further test is Urease (Canavalia ensiformis, UniProt P07374). Description: Inhibition of jack bean urease assessed as ammonia production after 30 mins by indophenol method. The method, boiled down: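 Indophenol (Weatherburn) ammonia read-out. Enzyme (5 U/mL) and test compound in buffer of 100 mM urea, 1 mM EDTA, 10 mM K2HPO4 and 10 mM […] at pH 8.2, incubated 30 min at 37 °C. Phenol and alkali reagents (NaOH, 0.1% active chloride NaOCl) then added; absorbance read by microplate reader. Run in triplicate; thiourea and acetohydroxamic acid as reference inhibitors.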
Sequence of Urease (P07374 whole entry): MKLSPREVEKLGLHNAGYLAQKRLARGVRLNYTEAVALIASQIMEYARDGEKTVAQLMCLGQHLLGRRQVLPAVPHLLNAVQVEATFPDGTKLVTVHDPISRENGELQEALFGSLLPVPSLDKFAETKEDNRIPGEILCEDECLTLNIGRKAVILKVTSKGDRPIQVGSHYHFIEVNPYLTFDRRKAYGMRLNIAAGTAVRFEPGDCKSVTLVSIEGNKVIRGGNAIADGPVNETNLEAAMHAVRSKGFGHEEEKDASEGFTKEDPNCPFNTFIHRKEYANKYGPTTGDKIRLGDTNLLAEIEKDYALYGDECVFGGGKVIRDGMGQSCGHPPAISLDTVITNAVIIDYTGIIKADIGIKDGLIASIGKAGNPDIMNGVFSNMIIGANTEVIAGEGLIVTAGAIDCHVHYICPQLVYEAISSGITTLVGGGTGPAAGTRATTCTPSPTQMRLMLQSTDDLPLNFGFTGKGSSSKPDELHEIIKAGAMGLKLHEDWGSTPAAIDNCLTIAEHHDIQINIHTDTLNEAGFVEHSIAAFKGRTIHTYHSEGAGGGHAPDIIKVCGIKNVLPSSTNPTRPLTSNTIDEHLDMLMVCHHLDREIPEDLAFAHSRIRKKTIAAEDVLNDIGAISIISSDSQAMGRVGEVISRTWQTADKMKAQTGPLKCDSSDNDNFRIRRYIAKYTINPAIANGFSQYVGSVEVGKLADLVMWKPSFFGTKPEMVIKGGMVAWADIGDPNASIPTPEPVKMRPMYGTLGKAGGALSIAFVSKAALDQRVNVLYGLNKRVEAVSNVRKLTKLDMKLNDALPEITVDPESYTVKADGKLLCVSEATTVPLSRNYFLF

Sequence of Urease (Canavalia ensiformis) (P07374 whole entry, looked up): as the sequence (P07374 whole entry) above

With `O=C(NC(=S)Nc1c(Cl)cc(Cl)cc1Cl)c1ccccc1`, the “inhibition zone (IZ)” value with Candida tropicalis, in the test with Saccharomyces cerevisiae, in the test on Aspergillus flavus and in the test with Aspergillus niger was 3 mm each time. Moreover, in test [1], the inhibition was found to be 19%. The inhibition result in test [2] is “Active”. The IC50 at Urease is 1670 nM.
